Measurements: ChEMBL document CHEMBL4382192, “Discovery of a potent dual ALK and EGFR T790M inhibitor” (Eur J Med Chem, 2017)

Key:
CYP2C19 = CYP2C19 (Homo sapiens, UniProt P33261); assay: Residual activity of CYP2C19 in human liver microsomes at 10 uM using S-mephenytoin 4-hydroxylase as substrate preincubated for 5 mins followed by NADPH addition measured after 15 mins by LC/MS/MS analysis relative to control; details: probe S-mephenytoin (4-hydroxylation)
[1] = Metabolic stability in mouse liver microsomes assessed as parent compound remaining at 1 uM after 30 mins in presence of NADPH by LC/MS/MS analysis; format: ADME, Microsome; details: read-out: Stability
Method in brief: (§1)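 Compound at 1 μM final with 0.5 mg/mL microsomal protein in 100 mM phosphate buffer pH 7.4 at 37 °C, started by adding an NADPH-regenerating system. Reactions were quenched with cold acetonitrile at 0 and 30 min and spun down. Supernatant was analysed by LC-MS/MS. The 0-min sample, quenched before NADPH addition, was set as 100%, and percent parent remaining came from peak areas.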

CYP2D6 = CYP2D6 (Homo sapiens, UniProt P10635); assay: Residual activity of CYP2D6 in human liver microsomes at 10 uM using dextromethorphan O-demethylase as substrate preincubated for 5 mins followed by NADPH addition measured after 15 mins by LC/MS/MS analysis relative to control; details: probe dextromethorphan (O-demethylation)
CYP2D6, sequence (P10635 whole entry): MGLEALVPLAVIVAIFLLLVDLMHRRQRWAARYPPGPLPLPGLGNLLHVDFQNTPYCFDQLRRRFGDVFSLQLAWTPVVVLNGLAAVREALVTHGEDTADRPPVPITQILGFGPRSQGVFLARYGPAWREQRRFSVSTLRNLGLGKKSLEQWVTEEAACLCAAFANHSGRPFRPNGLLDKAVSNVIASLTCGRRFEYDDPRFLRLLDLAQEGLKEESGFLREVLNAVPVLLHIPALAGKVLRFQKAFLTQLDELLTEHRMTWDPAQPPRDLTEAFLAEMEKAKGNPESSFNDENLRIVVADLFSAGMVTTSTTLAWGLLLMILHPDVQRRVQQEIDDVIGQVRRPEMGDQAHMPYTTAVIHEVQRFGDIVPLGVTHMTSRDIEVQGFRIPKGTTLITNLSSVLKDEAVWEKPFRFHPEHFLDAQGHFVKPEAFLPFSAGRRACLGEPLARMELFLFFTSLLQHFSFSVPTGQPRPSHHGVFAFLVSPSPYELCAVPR

CYP2C9 = CYP2C9 (Homo sapiens, UniProt P11712); assay: Residual activity of CYP2C9 in human liver microsomes at 10 uM using tolbutamide 4-hydroxylase as substrate preincubated for 5 mins followed by NADPH addition measured after 15 mins by LC/MS/MS analysis relative to control; details: probe tolbutamide (4-hydroxylation)
CYP2C9, sequence (P11712 whole entry): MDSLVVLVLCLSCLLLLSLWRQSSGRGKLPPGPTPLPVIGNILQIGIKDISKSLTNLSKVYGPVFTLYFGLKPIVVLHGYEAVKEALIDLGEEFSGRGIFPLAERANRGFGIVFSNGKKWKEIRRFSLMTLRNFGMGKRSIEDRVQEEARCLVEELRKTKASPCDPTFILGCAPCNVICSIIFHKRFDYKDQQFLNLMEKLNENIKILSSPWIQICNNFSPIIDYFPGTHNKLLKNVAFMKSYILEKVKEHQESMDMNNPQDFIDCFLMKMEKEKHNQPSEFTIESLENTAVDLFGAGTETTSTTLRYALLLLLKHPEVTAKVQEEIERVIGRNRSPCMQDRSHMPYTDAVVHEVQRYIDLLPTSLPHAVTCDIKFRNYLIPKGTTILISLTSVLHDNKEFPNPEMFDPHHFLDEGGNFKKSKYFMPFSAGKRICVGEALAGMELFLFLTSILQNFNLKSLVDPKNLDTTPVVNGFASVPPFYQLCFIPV

[2] = Metabolic stability in human liver microsomes assessed as parent compound remaining at 1 uM after 30 mins in presence of NADPH by LC/MS/MS analysis; format: ADME, Microsome; details: read-out: Stability
Method in brief: as §1

[3] = Metabolic stability in rat liver microsomes assessed as parent compound remaining at 1 uM after 30 mins in presence of NADPH by LC/MS/MS analysis; format: ADME, Microsome; details: read-out: Stability
Method in brief: as §1

CYP3A4 = CYP3A4 (Homo sapiens, UniProt P08684); assay: Residual activity of CYP3A4 in human liver microsomes at 10 uM using midazolam 1-hydroxylase as substrate preincubated for 5 mins followed by NADPH addition measured after 15 mins by LC/MS/MS analysis relative to control; details: probe midazolam (1-hydroxylation)
CYP3A4, sequence (P08684 whole entry): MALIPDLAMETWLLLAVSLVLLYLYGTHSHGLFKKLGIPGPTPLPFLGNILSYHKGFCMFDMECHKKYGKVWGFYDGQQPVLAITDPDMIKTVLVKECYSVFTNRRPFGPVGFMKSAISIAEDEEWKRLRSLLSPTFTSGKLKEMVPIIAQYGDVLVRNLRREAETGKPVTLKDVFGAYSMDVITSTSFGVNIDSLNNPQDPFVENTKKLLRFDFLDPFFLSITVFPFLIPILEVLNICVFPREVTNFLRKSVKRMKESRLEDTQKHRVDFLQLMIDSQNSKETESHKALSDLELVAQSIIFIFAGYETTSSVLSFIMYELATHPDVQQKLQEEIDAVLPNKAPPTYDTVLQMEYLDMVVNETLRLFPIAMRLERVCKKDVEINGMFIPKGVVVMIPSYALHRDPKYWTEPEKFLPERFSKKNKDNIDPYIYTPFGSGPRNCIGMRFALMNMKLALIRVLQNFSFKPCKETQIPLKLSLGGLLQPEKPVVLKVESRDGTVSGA

CYP1A2 = biological target: T1, CYP1A2 (Homo sapiens, UniProt P05177); assay: Residual activity of CYP1A2 in human liver microsomes at 10 uM using phenacetin O-deethylase as substrate preincubated for 5 mins followed by NADPH addition measured after 15 mins by LC/MS/MS analysis relative to control; details: probe phenacetin (O-deethylation)
T1 sequence (P05177 whole entry): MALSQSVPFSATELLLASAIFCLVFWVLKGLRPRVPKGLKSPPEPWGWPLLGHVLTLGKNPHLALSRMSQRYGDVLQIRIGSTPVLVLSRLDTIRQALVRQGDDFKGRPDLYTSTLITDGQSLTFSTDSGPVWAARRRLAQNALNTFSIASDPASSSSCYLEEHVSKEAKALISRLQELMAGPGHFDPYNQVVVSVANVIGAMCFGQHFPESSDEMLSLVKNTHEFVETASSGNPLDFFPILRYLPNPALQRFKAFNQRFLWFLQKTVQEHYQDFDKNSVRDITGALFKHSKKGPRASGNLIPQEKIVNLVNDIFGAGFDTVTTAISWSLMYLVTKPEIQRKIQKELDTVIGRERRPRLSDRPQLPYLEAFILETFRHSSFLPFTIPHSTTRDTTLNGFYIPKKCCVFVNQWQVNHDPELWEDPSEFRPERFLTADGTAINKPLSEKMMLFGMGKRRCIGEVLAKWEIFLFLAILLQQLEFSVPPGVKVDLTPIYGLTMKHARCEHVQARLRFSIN

[4] = Metabolic stability in dog liver microsomes assessed as parent compound remaining at 1 uM after 30 mins in presence of NADPH by LC/MS/MS analysis; format: ADME, Canis lupus familiaris, Microsome; details: read-out: Stability
Method in brief: as §1

BaF3 = assay: Antiproliferative activity against mouse BAF3 cells assessed as reduction in cell viability after 72 hrs by MTS assay; format: cell-based; details: BaF3, 72 h
[5] = biological target: ALK tyrosine kinase receptor (Homo sapiens, UniProt Q9UM73); assay: Inhibition of GST-tagged human ALK cytoplasmic domain (1058 to 1620 residues) expressed in baculovirus expression system using Poly G:T (4:1) as substrate after 30 mins by Z-LYTE assay
ALK tyrosine kinase receptor, sequence (Q9UM73 whole entry, the tested form may be a part): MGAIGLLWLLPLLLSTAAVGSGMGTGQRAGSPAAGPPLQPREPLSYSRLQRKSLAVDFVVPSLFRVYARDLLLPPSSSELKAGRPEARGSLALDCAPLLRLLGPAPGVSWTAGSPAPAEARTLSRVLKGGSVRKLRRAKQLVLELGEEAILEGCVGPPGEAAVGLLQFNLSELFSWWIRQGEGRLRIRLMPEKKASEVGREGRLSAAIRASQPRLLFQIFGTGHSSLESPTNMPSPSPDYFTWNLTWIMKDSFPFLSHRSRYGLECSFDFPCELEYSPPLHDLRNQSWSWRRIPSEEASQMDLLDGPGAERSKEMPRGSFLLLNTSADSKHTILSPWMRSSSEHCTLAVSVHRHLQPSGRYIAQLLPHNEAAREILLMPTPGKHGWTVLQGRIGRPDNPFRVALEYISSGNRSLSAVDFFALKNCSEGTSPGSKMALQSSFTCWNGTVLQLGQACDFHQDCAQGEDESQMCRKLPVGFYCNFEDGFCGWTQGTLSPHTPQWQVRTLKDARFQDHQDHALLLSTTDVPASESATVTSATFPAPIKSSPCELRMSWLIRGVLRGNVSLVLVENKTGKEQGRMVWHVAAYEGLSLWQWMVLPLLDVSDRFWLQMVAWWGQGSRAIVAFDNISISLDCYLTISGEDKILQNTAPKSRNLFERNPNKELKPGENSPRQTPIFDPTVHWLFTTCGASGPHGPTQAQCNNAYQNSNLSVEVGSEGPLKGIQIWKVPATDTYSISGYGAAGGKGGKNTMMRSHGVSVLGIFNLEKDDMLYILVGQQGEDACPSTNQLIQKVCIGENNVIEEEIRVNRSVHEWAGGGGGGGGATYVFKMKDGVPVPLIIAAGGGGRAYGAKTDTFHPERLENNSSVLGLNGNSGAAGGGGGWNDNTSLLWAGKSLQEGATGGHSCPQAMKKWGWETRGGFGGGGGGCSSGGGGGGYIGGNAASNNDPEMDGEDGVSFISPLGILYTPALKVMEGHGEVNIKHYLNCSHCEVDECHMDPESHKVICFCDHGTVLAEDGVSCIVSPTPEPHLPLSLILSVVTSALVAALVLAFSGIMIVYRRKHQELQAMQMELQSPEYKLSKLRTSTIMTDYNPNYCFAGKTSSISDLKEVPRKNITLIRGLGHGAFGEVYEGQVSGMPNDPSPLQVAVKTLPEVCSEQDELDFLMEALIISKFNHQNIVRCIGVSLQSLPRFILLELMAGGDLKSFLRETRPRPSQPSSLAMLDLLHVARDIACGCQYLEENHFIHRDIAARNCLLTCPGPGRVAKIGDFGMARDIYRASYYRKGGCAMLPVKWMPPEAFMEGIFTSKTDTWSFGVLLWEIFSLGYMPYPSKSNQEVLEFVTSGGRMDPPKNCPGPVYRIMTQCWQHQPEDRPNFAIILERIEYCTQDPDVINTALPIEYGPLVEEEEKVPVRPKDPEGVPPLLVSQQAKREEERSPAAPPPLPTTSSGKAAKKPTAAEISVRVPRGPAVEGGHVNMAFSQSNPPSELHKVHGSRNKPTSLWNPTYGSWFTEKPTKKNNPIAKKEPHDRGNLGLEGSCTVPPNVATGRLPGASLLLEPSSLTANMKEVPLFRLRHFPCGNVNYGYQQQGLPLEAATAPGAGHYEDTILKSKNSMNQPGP

CYP2C19, sequence (P33261 whole entry): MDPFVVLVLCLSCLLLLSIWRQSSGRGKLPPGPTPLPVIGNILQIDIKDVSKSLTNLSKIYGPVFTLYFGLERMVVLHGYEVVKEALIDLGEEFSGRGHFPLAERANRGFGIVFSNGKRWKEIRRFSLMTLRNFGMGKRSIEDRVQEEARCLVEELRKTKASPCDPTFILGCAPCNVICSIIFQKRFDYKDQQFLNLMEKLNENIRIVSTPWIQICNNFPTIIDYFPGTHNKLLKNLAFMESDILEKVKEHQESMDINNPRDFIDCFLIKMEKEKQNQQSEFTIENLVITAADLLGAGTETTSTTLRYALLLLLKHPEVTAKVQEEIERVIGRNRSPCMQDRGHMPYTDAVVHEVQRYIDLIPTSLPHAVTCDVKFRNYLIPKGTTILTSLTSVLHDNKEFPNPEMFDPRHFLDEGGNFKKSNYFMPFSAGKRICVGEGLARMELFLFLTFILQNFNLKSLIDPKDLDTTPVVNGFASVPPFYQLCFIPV

Structure (SMILES)	Activity at […], 10 µM (CYP2C19) [%]	remaining at 0.5 h, 1 µM [1] [%]	Activity at […], 10 µM (CYP2D6) [%]	Activity at […], 10 µM (CYP2C9) [%]	remaining at 0.5 h, 1 µM [2] [%]	remaining at 0.5 h, 1 µM [3] [%]	Activity at […], 10 µM (CYP3A4) [%]	Activity at […], 10 µM (CYP1A2) [%]	remaining at 0.5 h, 1 µM [4] [%]	EC50 (BaF3) [µM]	IC50 [5] [µM]
C=CC(=O)Nc1cc(Nc2ncc(Cl)c(Nc3ccccc3S(=O)(=O)N(C)C)n2)c(OC)cc1N(C)CCN(C)C	75	23	88	59	11	13	39	87	31		
C=CC(=O)Nc1cc(Nc2nccc(Nc3ccccc3P(C)(C)=O)n2)c(OC)cc1N(C)CCN(C)C	> 100	76	87	90	70	78	89	84	73	> 5	0.695
C=CC(=O)Nc1cc(Nc2ncc(I)c(Nc3ccccc3P(C)(C)=O)n2)c(OC)cc1N(C)CCN(C)C	99	57	80	> 100	65	81	88	91	93	> 5	
C=CC(=O)Nc1cc(Nc2ncc(Cl)c(Nc3ccccc3P(C)(C)=O)n2)c(OC)cc1N(C)CCN(C)C	98	66	85	> 100	61	76	91	93	77	> 5	
C=CC(=O)Nc1cc(Nc2nccc(Nc3ccccc3S(=O)(=O)N(C)C)n2)c(OC)cc1N(C)CCN(C)C	85	5	79	88	10	6	56	82	50	> 5	
C=CC(=O)Nc1cc(Nc2nccc(-c3cn(C)c4ccccc34)n2)c(OC)cc1N(C)CCN(C)C [OSIMERTINIB]										> 5	0.177
C=CC(=O)Nc1cccc(Oc2nc(Nc3ccc(N4CCN(C)CC4)cc3OC)ncc2Cl)c1										> 5	0.99
C=CC(=O)Nc1cc(Nc2ncc(F)c(Nc3ccccc3S(=O)(=O)N(C)C)n2)c(OC)cc1N(C)CCN(C)C	91	10	> 100	88	9	7	71	> 100	33		

The next lines start with the values.

Activity at […], 10 µM (CYP2C19) [%]	remaining at 0.5 h, 1 µM [1] [%]	Activity at […], 10 µM (CYP2D6) [%]	Activity at […], 10 µM (CYP2C9) [%]	remaining at 0.5 h, 1 µM [2] [%]	remaining at 0.5 h, 1 µM [3] [%]	Activity at […], 10 µM (CYP3A4) [%]	Activity at […], 10 µM (CYP1A2) [%]	remaining at 0.5 h, 1 µM [4] [%]	EC50 (BaF3) [µM]	IC50 [5] [µM]	Structure (SMILES)
93	15	95	94	26	11	51	91	27	> 5		C=CC(=O)Nc1cc(Nc2ncc(F)c(Nc3ccccc3S(=O)(=O)C(C)C)n2)c(OC)cc1N(C)CCN(C)C
67	12	93	85	13	12	54	79	35			C=CC(=O)Nc1cc(Nc2ncc(I)c(Nc3ccccc3S(=O)(=O)N(C)C)n2)c(OC)cc1N(C)CCN(C)C
87	8	67	90	5	22	40	80	48	> 5		C=CC(=O)Nc1cc(Nc2nccc(Nc3ccccc3S(=O)(=O)C(C)C)n2)c(OC)cc1N(C)CCN(C)C
86	10	82	88	14	14	47	81	19	> 5		C=CC(=O)Nc1cc(Nc2ncc(I)c(Nc3ccccc3S(=O)(=O)C(C)C)n2)c(OC)cc1N(C)CCN(C)C
									> 5		Cc1cc(Nc2ncc(Cl)c(Nc3ccccc3S(=O)(=O)C(C)C)n2)c(OC(C)C)cc1C1CCNCC1 [CERITINIB]
> 100	80	> 100	> 100	84	87	> 100	> 100	87	> 5		C=CC(=O)Nc1cc(Nc2ncc(F)c(Nc3ccccc3P(C)(C)=O)n2)c(OC)cc1N(C)CCN(C)C
